The source made the active and inactive calls. The rule behind the calls is not given here.
Tests used:
[1] = In vivo activation of Nrf2 in male db/db mouse assessed as increase in NQO1 mRNA expression in kidney at 100 mg/kg, po administered via gavage and measured after 6 hrs relative to control; type: functional
Procedure, shortened: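 Fed male db/db mice (8–10 weeks) dosed 100 mg/kg by oral gavage in 1% HEC. Kidney Nqo1 mRNA measured at 6 h or 24 h and expressed as % change versus vehicle-treated mice.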

[2] = In vivo activation of Nrf2 in male db/db mouse assessed as increase in NQO1 mRNA expression in kidney at 100 mg/kg, po administered via gavage and measured after 24 hrs relative to control; type: functional
[3] = molecular target: T1, RNA-binding protein 12B (Homo sapiens) (UniProt Q8IXT5); assay: Binding affinity to RBM12B at C204 residue in human MDA-MB-231 cells at 1 uM incubated for 3 hrs in presence of IAA by proteome-wide scale isoTOP ABPP method; type: cell-based
T1 sequence (whole entry): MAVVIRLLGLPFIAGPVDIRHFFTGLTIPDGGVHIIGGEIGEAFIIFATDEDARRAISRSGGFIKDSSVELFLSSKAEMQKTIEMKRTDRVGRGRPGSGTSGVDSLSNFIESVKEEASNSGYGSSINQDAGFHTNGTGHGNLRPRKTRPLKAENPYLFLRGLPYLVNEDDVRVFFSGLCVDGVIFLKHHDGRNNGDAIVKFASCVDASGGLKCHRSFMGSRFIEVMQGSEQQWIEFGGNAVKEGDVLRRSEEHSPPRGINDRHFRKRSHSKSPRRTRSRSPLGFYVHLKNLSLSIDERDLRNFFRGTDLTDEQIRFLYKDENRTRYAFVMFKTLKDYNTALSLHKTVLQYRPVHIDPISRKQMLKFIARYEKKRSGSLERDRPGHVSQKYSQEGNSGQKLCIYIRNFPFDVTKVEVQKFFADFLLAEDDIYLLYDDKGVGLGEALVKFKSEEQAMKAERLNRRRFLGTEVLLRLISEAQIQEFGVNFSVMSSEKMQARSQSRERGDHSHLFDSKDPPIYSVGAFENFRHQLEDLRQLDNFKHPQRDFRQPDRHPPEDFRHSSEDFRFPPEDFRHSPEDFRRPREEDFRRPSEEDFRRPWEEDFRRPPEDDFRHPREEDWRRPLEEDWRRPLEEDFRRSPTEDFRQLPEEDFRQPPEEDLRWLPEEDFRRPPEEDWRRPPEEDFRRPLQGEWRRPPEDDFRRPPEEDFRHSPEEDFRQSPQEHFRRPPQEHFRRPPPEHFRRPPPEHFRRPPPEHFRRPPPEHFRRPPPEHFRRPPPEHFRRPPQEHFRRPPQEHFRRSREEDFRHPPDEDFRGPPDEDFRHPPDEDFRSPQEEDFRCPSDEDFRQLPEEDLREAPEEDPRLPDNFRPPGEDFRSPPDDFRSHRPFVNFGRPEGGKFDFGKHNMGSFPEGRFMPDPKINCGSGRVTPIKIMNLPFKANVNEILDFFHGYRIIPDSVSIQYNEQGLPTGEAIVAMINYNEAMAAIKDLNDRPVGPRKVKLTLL
Procedure, shortened: (§1)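 Live MDA-MB-231 cells treated 3 h with compound at 1 μM, or with DMSO vehicle. 100 μM iodoacetamide-alkyne then added as a clickable cysteine-reactive probe. Cysteine competition read by isoTOP ABPP; competed peptides called at ratio R > 4.5.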

[4] = molecular target: Kelch-like ECH-associated protein 1 (Homo sapiens) (UniProt Q14145); assay: Binding affinity to human Keap1 BTB domain (48 to 213 residues) extracted from Escherichia coli BL21(DE3)-R3-pRARE2 cells assessed as adduct formation at 100 uM by LC-MS analysis
[5] = molecular target: T2, Kelch-like protein 26 (Homo sapiens) (UniProt Q53HC5); assay: Binding affinity to human KLHL26 BTB domain (34 to 161 residues) extracted from Escherichia coli BL21(DE3)-R3-pRARE2 cells assessed as adduct formation at 100 uM by LC-MS analysis
T2 sequence (whole entry): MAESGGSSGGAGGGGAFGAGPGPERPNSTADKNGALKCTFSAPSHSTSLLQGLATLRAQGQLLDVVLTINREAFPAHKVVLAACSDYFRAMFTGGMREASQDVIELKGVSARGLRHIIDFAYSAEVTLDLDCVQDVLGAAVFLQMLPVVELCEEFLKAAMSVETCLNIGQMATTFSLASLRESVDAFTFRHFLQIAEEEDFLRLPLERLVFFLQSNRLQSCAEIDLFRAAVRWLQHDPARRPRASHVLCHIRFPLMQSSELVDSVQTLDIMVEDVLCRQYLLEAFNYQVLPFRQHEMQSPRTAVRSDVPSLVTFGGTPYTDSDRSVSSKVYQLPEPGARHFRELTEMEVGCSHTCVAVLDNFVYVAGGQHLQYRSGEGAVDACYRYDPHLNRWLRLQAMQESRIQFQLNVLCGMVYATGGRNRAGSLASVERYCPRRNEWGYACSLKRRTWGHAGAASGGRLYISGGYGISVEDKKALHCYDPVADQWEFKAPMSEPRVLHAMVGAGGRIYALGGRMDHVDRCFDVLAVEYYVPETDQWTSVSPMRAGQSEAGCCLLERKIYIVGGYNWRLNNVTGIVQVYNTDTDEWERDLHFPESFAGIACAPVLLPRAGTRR

[6] = Efflux ratio of apparent permeability across basolateral to apical over apical to basolateral side in human Caco-2 cells at 10 uM incubated for 120 mins by LC-MS/MS analysis; details: caco-2, 2 h
Keap1/Nrf2 [7] = molecular target: T3, Keap1/Nrf2 (Homo sapiens, UniProt Q14145); assay: Inhibition of human Keap1/PL-tagged human Nrf2 protein-protein interaction in human PathHunter U2OS Keap1-NRF2 Nuclear Translocation cells assessed as increase in Nrf2 translocation incubated for 3 hrs by luminescence based analysis; type: cell-based
in vitro [8] = type: ADME, Microsome; details: rat, pooled liver microsomes, time < 55 min, read-out: CLH
[9] = Apparent permeability across apical to basolateral side in human Caco-2 cells at 10 uM incubated for 120 mins by LC-MS/MS analysis
[10] = Genotoxicity in human TK6 cells assessed as clastogenicity at 10 uM measured after 4 to 24 hrs by DNA damage response assay; type: toxicity, cell-based; details: tk6, 10 µM, time 4-24 hrs
[11] = Genotoxicity in […] assessed as clastogenicity at 10 uM measured after 4 to 24 hrs by DNA damage response assay; type: toxicity, cell-based; details: time 4-24 hrs
in vitro [12] = type: ADME, Microsome; details: human, pooled liver microsomes, time < 55 min, read-out: CLH
[13] = AUC in male db/db mouse at 100 mg/kg, po administered via gavage and measured after 24 hrs; type: ADME, organism-based; details: in vivo
Procedure, shortened: (§2)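 Male db/db mice (8–10 weeks), fed, single oral gavage of 100 mg/kg; vehicle 1% hydroxyethyl cellulose, except one compound given in Phosal 50PG/ethanol/PEG400.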

Keap1/Nrf2 [14] = molecular target: T3, Keap1/Nrf2; assay: Inhibition of Keap1/Nrf2 protein-protein interaction in human HepG2 cells transfected with beta-lactamase under the control of ARE incubated for 16 hrs by ARE-reporter based FRET assay; type: cell-based
[15] = Cmax in male db/db mouse at 100 mg/kg, po administered via gavage and measured after 30 mins; type: ADME, organism-based; details: in vivo, 0.5 h; procedure, shortened: as §2
in vitro [16] = type: ADME, Microsome; details: mouse, pooled liver microsomes, time < 55 min, read-out: CLH
Mus musculus [17] = assay: Induction of NQO1 mRNA expression in C57BI6 mouse kidney at 10 mg/kg measured after 24 hrs; type: functional, organism-based
Mus musculus [18] = assay: Induction of NQO1 mRNA expression in Nrf2-/- mouse kidney at 10 mg/kg measured after 24 hrs; type: functional, organism-based
[19] = molecular target: Kelch-like ECH-associated protein 1 (Homo sapiens) (UniProt Q14145); assay: Binding affinity to human Keap1 BTB domain (48 to 213 residues) extracted from Escherichia coli BL21(DE3)-R3-pRARE2 cells assessed as adduct formation by intact mass spectrometry
Mus musculus [20] = assay: Induction of NQO1 mRNA expression in Nrf2-/- mouse kidney at 100 mg/kg measured after 24 hrs; type: functional, organism-based
Fibroblast = assay: Effect on ARE signal response in Nrf2 knockout mouse embryonic fibroblast cells; type: functional, cell-based
Mus musculus [21] = assay: Induction of NQO1 mRNA expression in C57BI6 mouse kidney at 100 mg/kg measured after 24 hrs; type: functional, organism-based
Homo sapiens = species: Homo sapiens; assay: Binding affinity to human Keap1 BTB domain C151A mutant (48 to 213 residues) extracted from Escherichia coli BL21(DE3)-R3-pRARE2 cells assessed as adduct formation by intact mass spectrometry
[22] = molecular target: T4, Perilipin-3 (Homo sapiens) (UniProt O60664); assay: Binding affinity to PLIN3 at C39 residue in human MDA-MB-231 cells at 1 uM incubated for 3 hrs in presence of IAA by proteome-wide scale isoTOP ABPP method; type: cell-based; procedure, shortened: as §1
T4 sequence (whole entry): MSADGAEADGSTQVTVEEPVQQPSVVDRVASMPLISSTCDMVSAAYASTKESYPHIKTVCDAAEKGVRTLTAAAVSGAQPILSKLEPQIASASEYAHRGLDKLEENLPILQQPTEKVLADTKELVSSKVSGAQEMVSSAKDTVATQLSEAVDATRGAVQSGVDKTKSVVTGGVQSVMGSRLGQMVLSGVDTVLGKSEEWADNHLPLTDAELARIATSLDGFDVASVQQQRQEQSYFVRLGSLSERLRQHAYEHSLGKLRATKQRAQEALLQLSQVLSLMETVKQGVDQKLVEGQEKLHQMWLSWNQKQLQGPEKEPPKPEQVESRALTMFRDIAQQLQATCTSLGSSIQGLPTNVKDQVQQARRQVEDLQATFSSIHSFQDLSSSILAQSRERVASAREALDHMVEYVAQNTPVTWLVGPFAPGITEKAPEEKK

[23] = molecular target: T4, Perilipin-3 (Homo sapiens); assay: Binding affinity to PLIN3 at C60 residue in human MDA-MB-231 cells at 1 uM incubated for 3 hrs in presence of IAA by proteome-wide scale isoTOP ABPP method; type: cell-based; procedure, shortened: as §1

Kelch-like ECH-associated protein 1 (Homo sapiens), sequence (Q14145 whole entry, the tested form may be a part): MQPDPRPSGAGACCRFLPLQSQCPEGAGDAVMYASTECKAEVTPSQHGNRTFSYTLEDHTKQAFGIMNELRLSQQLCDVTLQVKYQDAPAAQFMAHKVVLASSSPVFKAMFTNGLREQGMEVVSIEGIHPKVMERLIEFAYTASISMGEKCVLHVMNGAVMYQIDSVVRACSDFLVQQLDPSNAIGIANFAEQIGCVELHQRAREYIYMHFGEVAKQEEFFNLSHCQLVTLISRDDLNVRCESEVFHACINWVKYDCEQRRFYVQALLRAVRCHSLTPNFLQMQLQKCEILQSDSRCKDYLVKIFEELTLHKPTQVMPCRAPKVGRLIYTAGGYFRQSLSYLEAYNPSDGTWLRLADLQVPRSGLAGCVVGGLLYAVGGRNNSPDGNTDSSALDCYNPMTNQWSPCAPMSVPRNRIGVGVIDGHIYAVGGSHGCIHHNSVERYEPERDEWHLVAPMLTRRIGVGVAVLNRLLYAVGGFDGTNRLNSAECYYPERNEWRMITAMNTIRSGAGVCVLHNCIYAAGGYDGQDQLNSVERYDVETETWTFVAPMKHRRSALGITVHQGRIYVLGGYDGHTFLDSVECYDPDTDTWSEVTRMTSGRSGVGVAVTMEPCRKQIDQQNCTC
T3 sequence (Q16236 whole entry): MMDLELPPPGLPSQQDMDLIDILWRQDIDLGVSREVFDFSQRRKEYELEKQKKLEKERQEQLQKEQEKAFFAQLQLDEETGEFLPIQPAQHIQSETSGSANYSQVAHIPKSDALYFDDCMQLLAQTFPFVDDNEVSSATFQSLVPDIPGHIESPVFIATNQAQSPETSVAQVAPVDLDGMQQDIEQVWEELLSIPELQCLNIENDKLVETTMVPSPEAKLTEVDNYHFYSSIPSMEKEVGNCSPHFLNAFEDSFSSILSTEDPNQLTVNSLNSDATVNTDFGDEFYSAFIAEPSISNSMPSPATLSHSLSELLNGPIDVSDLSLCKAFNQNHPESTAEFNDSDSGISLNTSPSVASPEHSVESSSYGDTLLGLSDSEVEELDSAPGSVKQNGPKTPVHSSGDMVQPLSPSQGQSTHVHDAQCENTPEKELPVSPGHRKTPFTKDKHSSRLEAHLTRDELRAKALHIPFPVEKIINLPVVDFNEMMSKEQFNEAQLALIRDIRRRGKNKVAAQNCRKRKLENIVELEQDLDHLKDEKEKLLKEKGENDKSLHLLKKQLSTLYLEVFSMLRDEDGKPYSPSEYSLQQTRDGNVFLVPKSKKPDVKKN
T3 sequence (Q14145 whole entry): as the sequence (Q14145 whole entry, the tested form may be a part) above

CCS(=O)(=O)c1nc(S(=O)(=O)c2ccccc2C#N)c(N2CCN(C)C(=O)C2)s1 showed an Activity [1] of 299% and an Activity [2] of 209%.
For C=Cc1nc(S(=O)(=O)c2ccccc2Cl)c(N2CCN(C)C(=O)C2)s1, the Activity [3] was “Active”.
In the case of CCS(=O)(=O)c1nc(S(=O)(=O)c2ccccc2C#N)c(N2CCN(C)C(=O)[C@H]2C)s1, the Activity [1] is reported as 88%, the Activity [4] is reported as “Active” and the Activity [5] is reported as “inactive”. The Activity [2] was 214%.
For CCP1(=O)CCN(c2sc(S(=O)(=O)CC)nc2S(=O)(=O)c2cccc(Cl)c2Cl)CC1, the Ratio [6] was 8.7, the EC50 (Keap1/Nrf2 [7]) was 527 nM and the CLint scaled at 0.75 h, 0.1 µM (in vitro [8]) was 62 mL/min/kg. For the same compound, the Papp A→B at 2 h, 10 µM [9] was 3 ×10⁻⁶ cm/s, the Activity [1] was 125% and the Activity [10] was “Non-toxic”. The Activity [4] was “Active”, the Activity [11] was “Non-toxic” and the Activity [5] was “inactive”. For the same compound, the CLint scaled at 0.75 h, 0.1 µM (in vitro [12]) was 2.6 mL/min/kg, the Activity [2] was 116% and the AUC [13] was 8.5 µM·h. It also gave an EC50 (Keap1/Nrf2 [14]) of 160 nM, a Cmax [15] of 6.39 µM and a CLint scaled at 0.75 h, 0.1 µM (in vitro [16]) of 52 mL/min/kg.
For CCS(=O)(=O)c1nc(S(=O)(=O)c2ccccc2Cl)c(N2CCP(C)(=O)CC2)s1, the Ratio [6] was 4.5, the EC50 (Keap1/Nrf2 [7]) was 4210 nM and the CLint scaled at 0.75 h, 0.1 µM (in vitro [8]) was 5.6 mL/min/kg. For the same compound, the Papp A→B at 2 h, 10 µM [9] was 1.4 ×10⁻⁶ cm/s and the EC50 (Keap1/Nrf2 [14]) was 946 nM.
Work on Cc1ccc(S(=O)(=O)c2nc(S(=O)(=O)c3ccccc3)sc2N2CCN(C)CC2)cc1 yielded an EC50 (Keap1/Nrf2 [7]) of 338 nM and an EC50 (Keap1/Nrf2 [14]) of 115 nM.
Compound CCS(=O)(=O)c1nc(S(=O)(=O)c2ccccc2Cl)c(N2CC3(CC3)C2)s1 has an EC50 (Keap1/Nrf2 [7]) of over 32000 nM and an EC50 (Keap1/Nrf2 [14]) of at least 13000 nM.
For CN1CCN(c2sc(S(=O)(=O)C3CC3)nc2S(=O)(=O)c2ccccc2Cl)CC1=O, the Activity [1] was 149% and the Activity [2] was 164%.
Cc1ccc(S(=O)(=O)c2nc(S(=O)(=O)c3ccccc3)sc2N2CCOCC2)cc1 gave an EC50 (Keap1/Nrf2 [7]) of 270 nM.
CCS(=O)(=O)c1nc(S(=O)(=O)c2ccc(-c3cccn(C)c3=O)cc2)c(N2CCN(C)C(=O)C2)s1 gave a Ratio [6] of 46, an EC50 (Keap1/Nrf2 [7]) of 1490 nM and a Papp A→B at 2 h, 10 µM [9] of 0.74 ×10⁻⁶ cm/s. The CLint scaled at 0.75 h, 0.1 µM (in vitro [12]) was 8.5 mL/min/kg, the EC50 (Keap1/Nrf2 [14]) was 516 nM and the CLint scaled at 0.75 h, 0.1 µM (in vitro [16]) was 22 mL/min/kg.
In the case of CC1(C)CC[C@]2(C(=O)O)CC[C@]3(C)[C@H](C(=O)C=C4[C@@]5(C)C=C(C#N)C(=O)C(C)(C)[C@@H]5CC[C@]43C)[C@@H]2C1, the Activity (Mus musculus [17]) is reported as “Active” and the Activity (Mus musculus [18]) is reported as “inactive”.
For CCS(=O)(=O)c1nc(S(=O)(=O)c2ccccc2Cl)c(N2CCN(C)C(=O)C2)s1, the Activity [19] was “Active”, the Activity (Mus musculus [20]) was “inactive” and the Activity [1] was 199%. For the same compound, the Activity (Fibroblast) was “Not active; Compound Selectively Acts Through Keap1-Nrf2 Axis”, the Activity (Mus musculus [21]) was “Active” and the Activity [2] was 379%. For the same compound, the Activity (Homo sapiens) was “inactive”.
For CCS(=O)(=O)c1nc(S(=O)(=O)c2ccccc2Cl)c(N2CCN(C)C(=O)[C@H]2C)s1, the Activity [22] was “Active”, the Activity [1] was 344% and the Activity [4] was “Active”. For the same compound, the Activity [3] was “Active”, the Activity [5] was “inactive” and the Activity [23] was “Active”.

Source: ChEMBL document CHEMBL6092223, “Covalent Inhibitors of KEAP1 with Exquisite Selectivity” (J Med Chem, 2024)
